MrgX1 agonist = agonists of human MrgX1 receptor | MrgX1-HEK293 cells, Fluo-4 calcium fluorescence, agonist mode; stronger effect = higher value | B-score at 10 µM | hit rate 0.44% among 310,000 | AID 588627;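 active = calcium response B-score plate-corrected fluorescence ratio at least 3 library SD, with starting fluorescence B-score inside 5 SD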
Target sequence (Q96LB2 whole entry, looked up): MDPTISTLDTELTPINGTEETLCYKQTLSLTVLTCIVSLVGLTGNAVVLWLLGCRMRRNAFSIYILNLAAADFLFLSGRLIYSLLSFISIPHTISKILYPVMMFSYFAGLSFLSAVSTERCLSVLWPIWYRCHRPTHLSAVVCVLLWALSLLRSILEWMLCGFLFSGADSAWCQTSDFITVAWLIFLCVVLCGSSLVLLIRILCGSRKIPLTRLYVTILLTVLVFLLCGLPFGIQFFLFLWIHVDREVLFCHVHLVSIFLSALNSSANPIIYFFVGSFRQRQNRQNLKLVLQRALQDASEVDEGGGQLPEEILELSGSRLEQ
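Test system: HEK293 cells stably expressing human MrgX1 receptor; amount: 15,000 cells per well; doses: compound delivered in addition one of three; times: overnight plating before 1 h dye loading; detection: Fluo-4 NW calcium-flux fluorescence, kinetic read; read-out basis: B-scored fluorescence response ratio; controls: positive and negative controls per plate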
MrgX1 allo act = human MrgX1 positive allosteric modulation, primary screen | MrgX1-HEK293, Fluo-4 calcium flux, FDSS; stronger effect = higher value | B-score at 10 µM | hit rate 0.63% among 310,000;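 active = plate-corrected calcium response at least 3 library SD above typical, normal starting fluorescence, not activating the receptor alone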;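 note: compound read alongside a low EC10 to EC30 dose of BAM8-22 agonist; peak minus trough fluorescence over baseline measured at the second addition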
MrgX1 antagonist = antagonists of human MrgX1 receptor | Q96LB2 | MRGX1-HEK293 calcium flux, Fluo-4, BAM8-22 antagonism; stronger effect = lower value | B-score at 10 µM | hit rate 1.3% among 310,000 | AID 588676;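 active = calcium-response B-score plate-corrected more than 3 library SD below zero, starting fluorescence within 5 deviations, no agonist response on first addition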;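 note: peak minus trough fluorescence over baseline after final BAM8-22 challenge near maximal dose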
RGS4 block = human RGS4 inhibition; P49798; B-score at 10 µM; hit rate 0.45% among 310,000; HEK293 M3R/RGS4 inducible, Fluo-4 calcium flux; stronger effect = higher value; triggered by carbachol at its EC20;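 active = B-score, a plate-corrected calcium signal, over three deviations above library mean, with baseline fluorescence within five deviations of library mean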;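 note: RGS4 expression induced by doxycycline in cells with stable M3 receptor; B-score is computed from the integrated fluorescence ratio over baseline after carbachol; higher B-score means a larger calcium signal and so more RGS4 inhibition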
RGS4 pot = RGS4 potentiation or activation; HEK293 M3R/inducible RGS4, carbachol calcium flux Fluo4; stronger effect = lower value; AID 463111; B-score at 10 µM; hit rate 0.92% among 310,000;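 active = B-score of the integrated calcium signal more than 4 SD below the library mean, with starting fluorescence not abnormally high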;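 note: negative B-score means reduced calcium response which marks RGS4 activation or potentiation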
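Detection: kinetic calcium fluorescence imaging with Fluo4-AM dye, 2 µM / Material: HEK293 cells with stable M3R and inducible RGS4 / Schedule: recording 10 s baseline at 1 Hz, 100 s post-agonist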
RGS4 activ val = confirmation of RGS4 activators. shares compounds with RGS4 pot. HEK293 M3R/RGS4 inducible, carbachol calcium flux Fluo4. inhibition, % at 10 µM. hit rate 89% among 1,100;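 active = inhibition above 3 SD of the buffer control wells, cut at about 41% in these data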;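 note: signal is the integrated peak-minus-minimum Fluo4 fluorescence over baseline ratio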
M3R Ca counter = activity in cells without induced RGS4 expression | hit rate 82% among 1,100 | inhibition, % at 10 µM | AID 602283 | shares compounds with RGS4 pot | HEK293 M3R non-induced RGS4, Fluo4 calcium flux; after carbachol challenge at its EC90;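 active = inhibition exceeding 3 SD of buffer-only control wells, cut at about 26% in these data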;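 note: percent drop in integrated peak-minus-baseline over baseline Fluo4 ratio after carbachol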
Large screens that a line does not name were inactive (follow-up assays come after a bar, where shown). Rows were chosen to be rich in hits. Some 3.5% of all compounds tested hit in one or more screens of this group.

O=C(COC(=O)Cc1c(Cl)cccc1Cl)NCCC1=CCCCC1	none
CN1CCN(C(=O)N2c3ccccc3C=Cc3ccccc32)CC1	RGS4 pot -9.71 | RGS4 activ val 94.0 | M3R Ca counter 69.3
O=C(O)c1ccc(CNC(=O)c2ccccc2NC(=O)c2ccc([N+](=O)[O-])cc2)cc1	MrgX1 antagonist -4.94
COc1ccc(OCC(=O)NCCCCCCNC(=O)COc2ccc(OC)cc2)cc1	none
Cc1ccc2cc(CN(C(=O)c3ccco3)c3cccc(C)c3C)c(=O)[nH]c2c1	none
Cn1c(=O)c(C(=O)COC(=O)c2cc(-c3ccco3)nc3ccccc23)c(N)n(CC2CC2)c1=O	none
CCCCC(CC)C(=O)NCc1ccc(F)cc1 (stereo unspecified)	none
c1ccc(COc2ccc(OCCCN3CCCC3)cc2)cc1	RGS4 pot -11 | RGS4 activ val 94 | M3R Ca counter 57
O=C(NNC(=O)C1CC2CCC1C2)c1sc2ccccc2c1Cl (stereo unspecified)	MrgX1 allo act 6.94
Cn1c(SCCOc2ccccc2F)nc2ccccc2c1=O	RGS4 pot -7.81 | RGS4 activ val 92.0 | M3R Ca counter 80.8
CCCc1nnc(NC(=O)CCC(=O)N2CCC(C)CC2)s1	none
COc1ccc(CN(C)C(=O)c2cc(-c3ccc(OC)c(OC)c3)nc3ccccc23)c(OC)c1	RGS4 pot -8.96 | RGS4 activ val 69.0 | M3R Ca counter 83.8
CCc1ccc(/C=C2\C(=N)N3N=C(CC(=O)N4CCCCC4)SC3=NC2=O)cc1	none
COC(=O)CSc1nc(SCc2ccccc2Cl)nc2c1CCCC2	RGS4 pot -8.01 | RGS4 activ val 47.5 | M3R Ca counter 83.8
Cc1cc2cc(C#N)c(N3CCN(S(C)(=O)=O)CC3)nc2cc1C	none
CC(C)=CCC/C(C)=C/COc1ccc2ccc(=O)oc2c1	none
O=C(CNCCC1=CCCCC1)Nc1ccc(N2CCCCCC2)cc1	RGS4 pot -10 | RGS4 activ val 94 | M3R Ca counter 92
Cc1nn2c(-c3cccnc3)ccnc2c1-c1ccccc1	none
COc1ccc(/C=N/NC(=O)c2ccccc2OCc2ccccc2)c(OC)c1	RGS4 pot -11 | RGS4 activ val 94 | M3R Ca counter 76
O=C(O)c1ccccc1NSc1ccccc1[N+](=O)[O-]	none
c1ccc(COc2ccc(CNCc3cccnc3)cc2)cc1	RGS4 pot -13 | RGS4 activ val 84 | M3R Ca counter 42
Cc1cccc(C)c1NC(=O)CN(C)C(=O)C1CCN(c2ncnc3sc(C)c(C)c23)CC1	none
O=C(CCC1CCCN(C2C3CC4CC(C3)CC2C4)C1)NCc1ccc(F)c(F)c1 (stereo unspecified)	RGS4 pot -7.7 | RGS4 activ val 81 | M3R Ca counter 45
Cc1ccn(S(=O)(=O)c2ccc(C(C)(C)C)cc2)n1	RGS4 pot -7.85 | RGS4 activ val 92.0 | M3R Ca counter 25.8
O=C(COc1ccccc1)Nc1ccccc1N1CCN(c2ccc(F)cc2)CC1	RGS4 pot -9.1 | RGS4 activ val 61 | M3R Ca counter inactive
CCSc1cc(N2CCCC2)nc(-c2ccccc2)n1	none
CC(CN1CCCCC1)NC(=O)c1cccs1 (stereo unspecified)	none
O=C(Nc1ccc(Br)c(C(F)(F)F)c1)c1ccc(C(F)(F)F)cc1	MrgX1 antagonist -7.23
N=c1c(-c2nc3ccccc3[nH]2)cc(C(=O)c2ccco2)nn1-c1ccccc1	none
